Drawing on ChEMBL document CHEMBL1133473, “Synthesis and antiviral activity of 4-benzyl pyridinone derivatives as potent and selective non-nucleoside human immunodeficiency virus type 1 reverse transcriptase inhibitors” (J Med Chem, 2000), this text covers IC50, CC50 and SI for one molecule.

Experiment [1] deals with CEM-SS. Kind of experiment: Tested for inhibitory concentration on HIV-I Lai wild type in CEM-SS cell line. It counts as functional, cell-based. The conditions noted are these: Homo sapiens. The method, boiled down: (§1)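 CEM-SS lymphocytic cells infected with 100 TCID50 of HIV-1 LAI, or of the nevirapine-resistant N119 strain carrying an RT codon 181 mutation. Virus adsorbed 30 min, unbound virus removed by two washes, then cells cultured 5 days with serial compound dilutions. Read-out: RT activity of particles released into the supernatant. IC50 from a computer median effect plot of dose-effect data.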

The test system of experiment [2] is CEM-SS. Kind of experiment: Tested for cytotoxic concentration on HIV-I Lai wild type in CEM-SS cell line. The conditions noted are these: Homo sapiens. In kind it is functional. The procedure, abridged:
(§2)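 CEM-SS cells, uninfected, cultured 5 days with compound. Compounds were taken from a DMSO solution at 10^-2 M (10^-3 M or lower if insoluble), diluted 1:100 in medium, then serially diluted in medium.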

Experiment [3] deals with Human immunodeficiency virus 1. Kind of experiment: Inhibitory concentration against HIV-1 AZTres. It counts as functional, organism-based. The method, boiled down: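 AZT-resistant HIV-1 isolate A018 G910-6 tested in cell culture; virus production measured as RT activity of particles released into the culture supernatant.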
In experiment [4] the test system is Human immunodeficiency virus 1. The experiment in a line: Inhibitory concentration against HIV-1 Bal/Mono. It counts as functional, organism-based. The method, boiled down:
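Macrophage-tropic HIV-1 Bal in monocyte-derived macrophages kept serum-free in AIM V medium with 100 U/mL GM-CSF. Virus output measured as supernatant particle-associated RT activity.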

The nature of experiment [5]: Inhibitory concentration against HIV-2 D 194. In kind it is functional. The procedure, abridged:
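Cell-based antiviral assay against this HIV-2 isolate. Compounds were dissolved in DMSO as 10^-2 M stocks, or 10^-3 M or lower when insoluble, diluted 1% in culture medium, then serially diluted in medium. Virus production was read as reverse transcriptase activity of particles released into the culture supernatant. IC50 was taken from a median-effect plot of the dose-effect data.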

The subject of experiment [6] is Human immunodeficiency virus 1. Kind of experiment: Inhibitory concentration against HIV-1 IIIB strain. In kind it is functional, organism-based. The method, boiled down: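 MT4 cells infected with HIV-1 IIIB; antiviral effect read as protection from virus-induced cytopathogenicity by MTT. Compounds taken from DMSO stock, diluted in culture medium.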
Experiment [7] concerns Human immunodeficiency virus 1. The experiment in a line: Tested for cytotoxic concentration on HIV-I nevirapine resistant strain. It counts as functional. The method, boiled down: as §2
Experiment [8] relates to Human immunodeficiency virus 1. The experiment in a line: Tested for inhibitory concentration on HIV-I nevirapine resistant strain. In kind it is functional, organism-based. The procedure, abridged: as §1
The test system of experiment [9] is MT4. The experiment in a line: Cytotoxicity against MT-4 cells infected with HIV-1 AZTres. In kind it is functional. The conditions noted are these: Homo sapiens.
In experiment [10] the test system is MT4. Kind of experiment: Cytotoxicity against MT-4 cells infected with HIV-1 IIIB strain. The conditions noted are these: Homo sapiens. In kind it is functional.
The nature of experiment [11]: Cytotoxicity against Macrophages infected with HIV-1 Bal/Mono. It counts as functional. To be noted: Human immunodeficiency virus 1.
The nature of experiment [12]: Cytotoxicity against PBMC cells infected with HIV-1 IIIB strain. In kind it is functional. The conditions noted are these: Human immunodeficiency virus 1, PBMC.
The nature of experiment [13]: Cytotoxicity against PBMC cells infected with HIV-2 D 194. In kind it is functional. The conditions noted are these: Human immunodeficiency virus 2, PBMC.
The target in experiment [14] is Human immunodeficiency virus type 1 reverse transcriptase (Human immunodeficiency virus 1, UniProt Q72547). Kind of experiment: Tested for inhibitory concentration on HIV-1 Reverse transcriptase in the presence of poly(c)-oligo-(dG). The method, boiled down:
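Recombinant HIV-1 RT purified from yeast, 20-50 nM. Reaction at 37 °C for 10 min in 50 mM Tris-HCl pH 8.0, 5 mM MgCl2, 4 mM DTT, 80 mM KCl, BSA, 0.48 A260 units/mL poly(C)-oligo(dG) (5:1), 2 µM dGTP plus [3H]dGTP. Stopped with cold 10% TCA plus 0.1 M pyrophosphate; precipitates filtered, scintillation counted. Compounds dissolved in DMSO.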

Experiment [15] in a line: Selectivity index is the ratio of CC50 to IC50 against HIV-1 nevirapine resistant strain. It counts as functional.
Experiment [16] concerns Human immunodeficiency virus 1. The experiment in a line: Selectivity index is the ratio of CC50 to IC50. It counts as functional.

The structures appear in SMILES notation.

A word on the IC50: it is the concentration needed to halve the response being measured. Broadly, the CC50 is the concentration giving 50% cytotoxicity. High values mean lower toxicity to the cells, low ones greater toxicity to the cells.

Consider `CCc1c(C)nc(O)c(N)c1Cc1cc(C)cc(C)c1`, for which the concentration for half-maximal inhibition (IC50) was 0.017 µM in experiment [1]; 4.35 µM in [3]; 0.13 µM in [4]; above 10 µM in experiment [5]; 0.31 µM in experiment [6]; 0.5 µM in [6] (Human immunodeficiency virus 1). Further, the results for the 50% inhibitory concentration (IC50) in [8] and in experiment [14] were 1 µM and 0.1 µM, respectively. Besides, the CC50 in experiment [2], in [7], in [9], in experiment [10], in [11] and in experiment [12] was above 10 µM in each case. In [13], this molecule showed a CC50 above 10 µM. Besides, the SI in experiment [15] is above 10; in [16], above 588.
